# Test results taken from ChEMBL document CHEMBL1121886, “Synthesis and antineoplastic activity of mitosene analogues of the mitomycins” (J Med Chem, 1981).
# How the values were obtained:
# [1] = tested on: P388; test: Optimal dose effective against P388 murine leukemia in mice; type: functional, Mus musculus
# In short: (§1)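 P388 ascites cells (10⁶) were implanted in CDF₁ female mice. Six mice per dose were dosed on day 1 only; 10 controls received saline, and mitomycin C reference groups had six mice per dose. %T/C = MST treated/control × 100. The optimal dose gave the maximum %T/C. MED is the dose giving %T/C 125. TR = optimal dose/MED.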
# [2] = tested on: P388; test: (Percentage) Maximum effect on life span of control group of mice for mytomycin C at its optimal dose; type: functional, Mus musculus
# In short: (§2)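 CDF₁ female mice were implanted with 10⁶ P388 ascites cells and dosed on day 1 only, six mice per dose. There were 10 saline-injected controls, plus a six-mouse mitomycin C group per dose in each experiment. % T/C = median survival treated/control × 100 at optimal dose; MED is the dose giving % T/C 125; TR = optimal dose/MED.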
# [3] = tested on: P388; test: (Percentage) Maximum effect on life span of mice against P388 murine leukemia when compared with control; type: functional, Mus musculus; in short: as §2
# [4] = tested on: P388; test: Minimum effective dose (MED) against P388 murine leukemia in mice; type: functional; conditions: Mus musculus, read-out: MED; in short: as §1
# [5] = tested on: L1210; test: Average change in weight between treated and control groups at 24 mg/kg in mice infected with L1210 leukemia cells; type: functional, Mus musculus
# In short: (§3)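 BDF₁ female mice received 10⁶ L1210 ascites cells, then a single injection on day 1 in distilled water containing Tween 80, six mice per dose. The control group had 36 mice. Median survival time is in days; % T/C = MST treated/MST control × 100, with 125 taken as significant. Weight change is the average weight difference between treated and control groups.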
# [6] = tested on: L1210; test: (§4) Average change in weight between treated and control groups at 3 mg/kg in mice infected with L1210 leukemia cells; type: functional, Mus musculus
# In short: (§5)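 L1210 ascites cells (10⁶) were implanted into BDF₁ female mice. Six mice per dose received a single injection on day 1 in distilled water containing Tween 80; the control group had 36 mice. Survivors were counted on days 5 and 30. %T/C = MST (days) treated/control × 100, with 125 as significant. Weight change is the average weight difference between treated and control groups.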
# [7] = tested on: L1210; test: Median survival time against L1210 murine leukemia at 12 mg/kg in mice when compared with control; type: functional, Mus musculus; in short: as §3
# [8] = tested on: L1210; test: Median survival time against L1210 murine leukemia at 24 mg/kg in mice when compared with control; Toxic; type: functional, organism-based; parameters: dose 24 mg/kg; conditions: Mus musculus; in short: as §5
# [9] = tested on: L1210; test: Median survival time against L1210 murine leukemia at 3 mg/kg in mice when compared with control; type: functional, Mus musculus; in short: as §3
# [10] = tested on: L1210; test: Median survival time against L1210 murine leukemia at 6 mg/kg in mice when compared with control; type: functional, Mus musculus; in short: as §3
# [11] = tested on: L1210; test: Average change in weight between treated and control groups at 6 mg/kg in mice infected with L1210 leukemia cells; type: functional, Mus musculus; in short: as §5
# [12] = tested on: L1210; test: Average change in weight between treated and control groups at 1.5 mg/kg in mice infected with L1210 leukemia cells; type: functional, Mus musculus; in short: as §5
# [13] = tested on: L1210; test: (§6) Average change in weight between treated and control groups at 12 mg/kg in mice infected with L1210 leukemia cells; type: functional, Mus musculus; in short: as §3
# [14] = (§7) Therapeutic ratio of optimal dose to minimum effective dose(MED); type: ADME; conditions: mouse; in short: as §1
# [15] = tested on: L1210; test: Median survival time against L1210 murine leukemia at 1.5 mg/kg in mice when compared with control; type: functional, Mus musculus; in short: as §3
# [16] = as §6; type: functional, Mus musculus; in short: as §5
# [17] = tested on: L1210; test: as §4; type: functional, Mus musculus; in short: as §3; remark: listed apart in the source
# [18] = as §7; type: ADME; conditions: mouse, p388; in short: as §2
# [19] = tested on: L1210; test: Median survival time against L1210 murine leukemia at 24 mg/kg in mice when compared with control; type: functional, Mus musculus; in short: as §3
smiles,measurement,setting,value
CNC(=O)OC1CCn2c3c(c(COC(N)=O)c21)C(=O)C(OC)=C(C)C3=O (centres undefined),Dose,[1],6.4 mg/kg
same,T/C,[2],228%
same,T/C,[3],167%
same,minimal effective dose,[4],1.6 mg/kg
COC1=C(C)C(=O)c2c(c(COC(N)=O)c3n2CCC3OC(N)=O)C1=O (centres undefined),Average weight change,[5],-5.1 g
same,Average weight change,[6],-3.2 g
same,T/C,[7],122%
same,T/C,[8],Toxic
same,T/C,[9],118%
same,T/C,[10],116%
same,Average weight change,[11],-1.7 g
same,Average weight change,[12],-1.4 g
same,Average weight change,[13],-3.4 g
same,Dose,[1],6.4 mg/kg
same,T/C,[2],238%
same,T/C,[3],163%
same,minimal effective dose,[4],0.4 mg/kg
same,selectivity ratio,[14],16
same,T/C,[15],114%
CC(=O)OC1CCn2c3c(c(COC(N)=O)c21)C(=O)C(N1CC1)=C(C)C3=O (centres undefined),Dose,[1],6.4 mg/kg
same,T/C,[2],224%
same,T/C,[3],122%
CO[C@@]12[C@H](COC(N)=O)C3=C(C(=O)C(C)=C(N)C3=O)N1C[C@@H]1N[C@@H]12 [MITOMYCIN],Average weight change,[16],-5.5 g
same,Average weight change,[17],-2.4 g
same,T/C,[7],110%
same,T/C,[9],122%
same,T/C,[10],124%
same,Average weight change,[11],-3.6 g
same,Average weight change,[12],-1.2 g
same,T/C,[15],108%
COC1=C(C)C(=O)c2c(c(COC(N)=O)c3n2CCC3)C1=O,Dose,[1],51.2 mg/kg
same,T/C,[2],183%
same,T/C,[3],128%
same,selectivity ratio,[18],1
same,minimal effective dose,[4],51.2 mg/kg
COC1=C(C)C(=O)c2c(c(COC(N)=O)c3n2CC/C3=N\O)C1=O,Dose,[1],6.4 mg/kg
same,T/C,[2],181%
same,T/C,[3],150%
same,minimal effective dose,[4],1.6 mg/kg
same,selectivity ratio,[14],4
COC(=O)OC1CCn2c3c(c(COC(N)=O)c21)C(=O)C(OC)=C(C)C3=O (centres undefined),Dose,[1],3.2 mg/kg
same,T/C,[2],244%
same,T/C,[3],150%
same,minimal effective dose,[4],1.6 mg/kg
same,selectivity ratio,[14],2
COC1=C(C)C(=O)c2c(c(COC(N)=O)c3n2CCC3OC(=O)CCl)C1=O (centres undefined),Dose,[1],6.4 mg/kg
same,T/C,[2],224%
same,T/C,[3],111%
COC1=C(C)C(=O)c2c(c(COC(N)=O)c3n2CCC3OC(=O)c2cccnc2)C1=O (centres undefined),Dose,[1],6.4 mg/kg
same,T/C,[2],211%
same,T/C,[3],128%
same,minimal effective dose,[4],6.4 mg/kg
same,selectivity ratio,[14],1
COC1=C(C)C(=O)c2c(c(COC(N)=O)c3n2CCC3OC(=O)C(C)(C)C)C1=O (centres undefined),Dose,[1],51.2 mg/kg
same,T/C,[2],183%
same,T/C,[3],117%
COC1=C(C)C(=O)c2c(c(COC(N)=O)c3n2CCC3O)C1=O (centres undefined),Dose,[1],6.4 mg/kg
same,T/C,[2],181%
same,T/C,[3],113%
CNC(=O)OC1CCn2c3c(c(CCl)c21)C(=O)C(OC)=C(C)C3=O (centres undefined),Dose,[1],12.8 mg/kg
same,T/C,[2],222%
same,T/C,[3],139%
same,minimal effective dose,[4],12.8 mg/kg
same,selectivity ratio,[14],1
COc1c(C)c(O)c2c(c1O)c(COC(N)=O)c1n2C[C@@H]2[C@H]1N2C (some centres undefined),Dose,[1],12.8 mg/kg
same,T/C,[2],181%
same,T/C,[3],213%
same,minimal effective dose,[4],0.8 mg/kg
same,selectivity ratio,[14],16
COC1=C(C)C(=O)c2c(c(COC(N)=O)c3n2CCC3OC(C)=O)C1=O (centres undefined),Dose,[1],6.4 mg/kg
same,T/C,[2],229%
same,T/C,[3],165%
same,minimal effective dose,[4],0.8 mg/kg
same,selectivity ratio,[14],8
CC1=C(N2CC2)C(=O)c2c(COC(N)=O)c3n(c2C1=O)CCC3OC(N)=O (centres undefined),Average weight change,[5],-3.2 g
same,Average weight change,[17],-1.1 g
same,T/C,[7],134%
same,T/C,[19],138%
same,T/C,[9],112%
same,T/C,[10],114%
same,Average weight change,[11],-1.6 g
same,Average weight change,[12],-0.6 g
same,Average weight change,[13],-2.4 g
same,Dose,[1],51.2 mg/kg
same,T/C,[2],183%
same,T/C,[3],144%
same,minimal effective dose,[4],0.8 mg/kg
same,selectivity ratio,[14],64
same,T/C,[15],108%
